This excerpt belongs to a sample that is enriched for hits.
Cardio protect – cardioprotection against H2O2-induced cell death, primary screen, uHTS, H9c2 cells, ATPLite luminescence. H9c2 cardiomyocytes, H2O2 injury protection, 2 h. protection from H2O2 cell death, % at 20 µM. hit rate 0.63% among 360,000. AID 588492, 2011;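 active = compounds giving at least 50% protection of heart cells from peroxide-induced death in the single-dose screen, raw or plate-pattern-corrected value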
CHOP inh – inhibitors of CHOP promoter induction, primary screen, cell-based, unfolded protein response, luciferase reporter; hit rate 3.8% among 220,000; inhibition, % at 10 µM; CHO-K1 CHOP-promoter luciferase, tunicamycin-induced, 15-18 h;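 active = compounds that reduced the stress-induced luciferase reporter signal by more than about 70% of percent inhibition, limit read from the data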
UPR XBP1 act – activators of adaptive XBP1 UPR arm, primary screen, cell-based, CHO-XBP1 luciferase reporter, luminescence, uHTS; IRE1-XBP1 UPR activation; percent of tunicamycin response, DMSO as zero; activation, % at 20 µM; hit rate 0.33% among 330,000;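 active = versus positive control, 20 µM dose yields 30% or more activation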
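Signal: luciferase luminescence; Assay system: CHO-XBP1 luciferase reporter cells; Amount: one thousand reporter cells per well; Dosing: 20 µM single concentration, DMSO 1%; Benchmarks: high control tunicamycin 10 µg/mL final, low control DMSO vehicle only; Schedule: 6 h compound exposure at 37 °C, 5% CO2; Evaluation: percent activation relative to tunicamycin reference.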
CHOP UPR activ – activators of apoptotic CHOP UPR arm, primary screen, cell-based, CHO-CHOP luciferase reporter, luminescence, uHTS | UPR activation; percent of tunicamycin response over DMSO baseline | activation, % at 10 µM | hit rate 0.34% among 330,000 | AID 449763, 2010;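 active = at 10 µM dose, activation of 40% or more, normalized to positive control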
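System: CHO CHOP reporter cells. Amount: 500 cells per well. Buffer or medium: F12 medium, 10% FBS. Compound dosing: one dose, 10 µM in 0.5% DMSO. Incubation: 6 h compound exposure at 37 °C after overnight seeding. Technique: Steady-Glo luciferase luminescence. Benchmarks: tunicamycin and DMSO controls.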
iPSC survival up – enhancers of single-cell hiPSC survival, primary screen, ATPlite luminescence; 100% = ROCK inhibitor wells, 0% = DMSO; survival enhancement, % at 20 µM; hit rate 0.044% among 360,000; AID 602274, 2012; in the data active = survival enhancement above about 18%;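 also: cells exposed to compounds for 16 hours before the ATP read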
Hits are given with their value; n = inactive; x = not tested or not shown.

SMILES	Cardio protect	CHOP inh	UPR XBP1 act	CHOP UPR activ	iPSC survival up
N/C(=N\OC(=O)c1ccccc1)c1ccn[nH]1	n	x	n	n	n
O=C(N/N=C/c1cc(Br)cc(Br)c1O)c1cccc(S(=O)(=O)N2CCOCC2)c1	50	n	n	n	n
Cc1nn(C(C)(C)C)c(OC(=O)C2CCCC2)c1S(=O)(=O)c1ccccc1	n	n	x	x	n
O=C(N/N=C/c1cccc2nccnc12)c1ccccc1O	n	n	n	n	n
CN1CCN(c2ccccc2NC(=O)c2ccc(-c3cccc([N+](=O)[O-])c3)o2)CC1	77.0	n	x	x	n
CCCc1nnc(NC(=O)Cn2c(=O)oc3cc(Br)ccc32)s1	n	n	n	n	n
C/C(=N\NC(=O)c1ccccc1NC(=O)c1ccc(Cl)cc1)c1ccncc1	n	72	n	n	n
CCCCOc1ccc(C(=O)NCC(=O)N(C)Cc2nc3ccccc3c(=O)[nH]2)cc1	54.2	x	n	n	n
CC(OC(=O)Cn1[nH]c(=O)c2ccccc2c1=O)C(=O)Nc1ccc(Cl)cn1 (stereo not given)	52	x	n	n	n
Oc1c(Cl)cc(Cl)cc1C=Nc1ccc2c(c1)OCCO2	72.0	87.2	n	n	n
CCN(CC)CCn1c2c(c(SCC(=O)Nc3ccc(F)c(F)c3)nc1=O)CCC2	n	x	n	n	n
CN(C(=O)CSc1nnnn1-c1ccc(O)cc1)C1CCCCC1	n	x	n	n	n
Cc1ccccc1OCCCCc1c(C)n[nH]c1C	n	85.3	n	n	n
Cc1ccc(NC(=O)CSc2nc3cc(C(=O)NCC4CCCO4)ccc3c(=O)n2CC2CCCO2)cc1 (stereo not given)	n	x	x	x	n
OCCN(Cc1ccccn1)Cc1ccccn1	n	x	x	x	n
Cc1cccc(NS(=O)(=O)c2cc(NC(=O)CC(=O)c3ccc([N+](=O)[O-])cc3)ccc2C)c1	x	93	x	x	x
COc1nc(C)nc2c1sc(=S)n2C	n	71.0	n	n	n
CCc1c(C(=O)NC(C)C2CCCO2)csc1C (stereo not given)	n	x	n	n	n
Cc1ccc(NC(=O)c2cc(C)n(-c3ccccc3)c2C)cc1	n	72	n	n	n
COc1ccc(Nc2nc(NCc3ccco3)nc(N/N=C/c3ccc(O)cc3)n2)cc1	51.3	n	n	n	n
CC(=O)N1CCN(c2ccc(NC(=S)NC(=O)COc3ccc(C(C)(C)C)cc3)cc2)CC1	n	76.3	n	n	n
O=C1c2ccccc2C(c2nnnn2-c2ccc3c(c2)OCCO3)N1CCCN1CCOCC1 (stereo not given)	x	x	x	x	n
COc1ccc(-c2nnc(SCC(=O)Nc3nc4ccccc4s3)n2C)cc1	n	93	n	n	n
N#CC1=C(N)Oc2cc(O)ccc2C1c1ccccc1 (stereo not given)	n	n	n	n	n
COc1cc(OC)cc(C(=O)Nc2ccc(Nc3ccccc3)cc2)c1	n	x	n	n	n
SMILES	Cardio protect	CHOP inh	UPR XBP1 act	CHOP UPR activ	iPSC survival up
CCOc1ccc2nc(NC(=O)C3CCCN(S(=O)(=O)c4c(C)noc4C)C3)sc2c1 (stereo not given)	n	n	n	n	n
CCCCc1nc(Cl)c(C#N)c2c1CCCC2	n	87.5	n	n	n
O=C(N/N=C/c1cccc2nccnc12)c1ccncc1	65.3	n	n	n	n
Cc1nc(NC(=O)/C=C/c2ccccc2)sc1C(=O)Nc1ccc(Cl)cc1	n	88.0	n	n	n
CCOc1ccccc1NC(=O)CCC(=O)Nc1ccccc1OCC	n	n	n	n	n
Cc1ccsc1/C=C/C1=Cc2c(sc(NC(=O)CSc3n[nH]c(N)n3)c2C#N)C(C)(C)C1	n	n	n	n	n
CCOC(=O)c1c(NC(=S)Nc2ccccc2)sc2c1CC(C)(C)SC2	n	n	n	n	n
Cc1nnn(-c2nonc2N)c1C(=O)N/N=C/c1ccccc1O	54.5	n	n	n	n
O=C(CSc1nnc(SCc2ccc(Cl)cc2)s1)N/N=C/c1c[nH]c2ccccc12	n	91.6	x	x	n
Cc1cc(-n2c(C)cc(C(=O)CSc3ncnc4ccccc34)c2C)no1	n	70	n	n	n
COC(=O)c1c(-c2ccc(N(C)C)cc2)oc2c1C(OC)CCC2 (stereo not given)	x	x	x	x	n
COc1cc2c(cc1OC)C(c1ccc(-c3cc(Cl)ccc3Cl)o1)=NCC2	n	85	n	n	n
O=C(NCCc1ccccc1Cl)c1ccc2nc3ccccc3c(=O)n2c1	58	x	n	n	n
O=C(CSc1ccc2ccccc2n1)N/N=C/c1ccccc1O	55.0	x	n	n	n
Cn1c(=O)cc(OCCCC(=O)NCCC2=CCCCC2)c2ccccc21	n	n	n	n	n
O=C/C(=C\Nc1ccc(Br)cc1)c1nc2ccccc2o1	n	74.5	n	n	n
O=C(NCc1cccc(Cl)c1)C1CCCN(c2ncnc3c2nc2n3CCCCC2)C1 (stereo not given)	n	x	n	n	n
Cc1ccc(-c2n[nH]c(=O)c3ccccc23)cc1S(=O)(=O)NCCO	76	n	n	n	n
CC(=O)NC(c1cccc(F)c1)c1nc(-c2cnc3ccccc3c2)cs1 (stereo not given)	n	x	x	x	n
COc1ccc(NC(=O)c2cc(C3CCCCN3S(=O)(=O)c3cccs3)on2)c(C)c1 (stereo not given)	n	x	x	x	n
CC[C@]12C(=O)N(C)C[C@H]([C@@H]3C(=O)N(C)C(=O)[C@@H]31)N2C(=O)c1ccccc1	n	x	x	x	n
Cc1cccc(C(=O)NNC(=O)c2ccccc2O)c1	n	x	n	n	n
O=C(O)C1CC(=O)N(CCc2ccccc2)C1 (stereo not given)	n	n	n	n	n
CCCC1CCC(c2ccc(C(N)=O)cc2)CC1 (stereo not given)	n	x	n	n	n
C[C@H](CO)N1C[C@H](C)[C@@H](CN(C)S(=O)(=O)c2ccc3c(c2)OCCCO3)OCc2cn(nn2)CCCC1=O	n	x	x	x	n
SMILES	Cardio protect	CHOP inh	UPR XBP1 act	CHOP UPR activ	iPSC survival up
O=S(=O)(NCc1cc(-c2ccc(Cl)cc2)no1)c1ccccc1	n	n	n	n	n
OC[C@@H]1CN(CCN2CCOCC2)C[C@H](n2cnc3c(N4CCOCC4)ncnc32)O1	n	x	x	x	n
Cn1nc(-c2ccccn2)nc2c(=O)n(C)c(=O)nc1-2	n	107.0	n	n	n
Cc1sc(NC(=O)c2oc3ccccc3c2C)c(C#N)c1C	n	n	n	n	n
Cc1cc(=O)[nH]c(Nc2ccc(C(=O)OC(C)C)cc2)n1	n	70.5	n	n	n
COc1cnn(C(C)(C)C)c(=O)c1Cl	n	n	n	n	n
Cn1c(CSCc2ccc(Cl)cc2)nnc1SCC(=O)Nc1nccs1	n	n	n	n	n
COC(=O)[C@@]1(Sc2ccc(C)cc2)CC(=O)N(c2ccccc2)[C@@H]1c1ccccc1	x	x	x	x	n
